Assay results from different studies.
Target: Dual specificity mitogen-activated protein kinase kinase 1 (MAP2K1, Homo sapiens, UniProt Q02750)

With O=C(c1ccc(Nc2ncc(Cl)c(-c3cc4ccccc4s3)n2)cc1)N1CCC(N2CCCC2)CC1 the remaining binding was 21% (binding, competition with immobilised ligand; 1 µM).
O=C(NCC1CCOCC1)c1n[nH]cc1NC(=O)c1c(F)cccc1F gave a remaining binding of 100% (binding, competition with immobilised ligand; 1 µM).
With O=C(N1CCS(=O)(=O)CC1)N1C[C@H](c2ccc(OC(F)(F)F)cc2)C[C@H](c2nc(C3CC3)no2)C1 the remaining binding was 91% (cell-free assay, competition with immobilised ligand; 1 µM).
The remaining binding of CN(C)c1ncc(F)c(-c2cnn3ncccc23)n1 is reported as 78% (binding, competition with immobilised ligand; 1 µM).
The remaining binding of C[C@@H]1CN(c2ccc3ncc(-c4ccc5[nH]nc(C6CC6)c5c4)n3n2)C[C@H](C)O1 is reported as 100% (binding, competition with immobilised ligand; 0.5 µM).
With Cc1noc([C@H]2C[C@@H](c3ccc(C(F)(F)F)cc3)CN(C(=O)N3CCS(=O)(=O)C3)C2)n1 the remaining binding was 100% (cell-free assay, competition with immobilised ligand; 1 µM).
N#Cc1ccccc1CSc1nnc2c(n1)[nH]c1ccccc12 has a remaining binding of 95% (binding, competition with immobilised ligand; 10 µM).
With Cc1nc(Cc2cccc(C(F)(F)F)c2)sc1-c1ccc(C(N)=O)nc1 the remaining binding was 100% (cell-free assay, competition with immobilised ligand; 1 µM).
COc1cc2ncnc(Nc3ccc(F)c(Cl)c3)c2cc1OCCCN1CCOCC1 has a remaining binding of 83% (cell-free assay, competition with immobilised ligand; 10 µM).
For COc1ccc2cc(OCC3(C(=O)O)CN(C(=O)c4ccc(F)cc4)C3)ccc2c1, the remaining binding was 100% (cell-free assay, competition with immobilised ligand; 1 µM).
CNC(=O)c1cc(Oc2ccc(NC(=O)Nc3ccc(Cl)c(C(F)(F)F)c3)cc2)ccn1 gave a remaining binding of 100% (cell-free assay, competition with immobilised ligand; 0.1 µM).
The remaining binding of O=C(NCc1ncc(C(F)(F)F)cc1Cl)c1ccc2c(c1)C1(CCS(=O)(=O)CC1)[C@@H](C1CC1)N2S(=O)(=O)c1ccc(F)cc1 is reported as 91% (cell-free assay, competition with immobilised ligand; 1 µM).
O=C(c1ccc(Nc2ncc(Cl)c(-c3ccc(Cl)s3)n2)cc1)N1CCC(N2CCCC2)CC1 has a remaining binding of 18% (binding, competition with immobilised ligand; 1 µM).
For c1cncc(-c2cccc(Nc3nccc(NC4CCCCC4)n3)c2)c1, the remaining binding was 79% (binding, competition with immobilised ligand; 10 µM).
The remaining binding of C=CC(=O)N1CCC(C(=O)NCC(=O)N2CCN(c3nc(-c4cnc(N)nc4C(F)F)nc(N4CCOCC4)n3)CC2)CC1 is reported as 69% (binding, competition with immobilised ligand; 1 µM).
For CS(=O)(=O)CCNCc1ccc(-c2ccc3ncnc(Nc4ccc(OCc5cccc(F)c5)c(Cl)c4)c3c2)o1, the remaining binding was 87% (cell-free assay, competition with immobilised ligand; 10 µM).
For O=C(c1ccc(Nc2nccc(-c3cc4ccccc4s3)n2)cc1)N1CCC(N2CCCC2)CC1, the remaining binding was 54% (binding, competition with immobilised ligand; 1 µM).
Cc1nc(Nc2ncc(C(=O)Nc3c(C)cccc3Cl)s2)cc(N2CCN(CCO)CC2)n1 has a remaining binding of 89% (cell-free assay, competition with immobilised ligand; 0.1 µM).
With N#CC1(c2ccccn2)CCN(Cc2cc(C(=O)N3CCCC3)c(=O)n3ccccc23)CC1 the remaining binding was 100% (cell-free assay, competition with immobilised ligand; 1 µM).
For CN(CCCC(F)(F)F)c1nccc(-c2cnn3ncccc23)n1, the remaining binding was 99% (binding, competition with immobilised ligand; 1 µM).
CC(=O)Nc1c(C(C)=O)c(=O)n(C)c2nc(-c3ccc(Cl)cc3Cl)c(-c3ccc(Cl)cc3)cc12 gave a remaining binding of 100% (cell-free assay, competition with immobilised ligand; 1 µM).
The remaining binding of COC(=O)Nc1nc2cc(C(=O)c3ccccc3)ccc2[nH]1 is reported as 100% (cell-free assay, competition with immobilised ligand; 0.1 µM).
With COc1cnc(Nc2cccc(S(N)(=O)=O)c2)nc1N1CCN(c2ccccc2)C(=O)C1 the remaining binding was 91% (binding, competition with immobilised ligand; 1 µM).
C[C@@H]1CCN(c2nccc(-c3cnn4ncccc34)n2)C1 has a remaining binding of 75% (binding, competition with immobilised ligand; 1 µM).
With Cc1c(-c2ccccc2)oc2c(C(=O)OCCN3CCCCC3)cccc2c1=O the remaining binding was 94% (cell-free assay, competition with immobilised ligand; 0.1 µM).
The remaining binding of C[C@@H](c1ccc(-n2cnc3c(N)ncnc32)cc1)N1CCc2nn(C)c(Cc3ccccc3)c2C1=O is reported as 89% (binding, competition with immobilised ligand; 0.1 µM).
For C[C@@H](c1cccc(C#N)c1)n1cc(Cl)cc(C(N)=O)c1=N, the remaining binding was 80% (cell-free assay, competition with immobilised ligand; 1 µM).
N[C@@H]1CCN(c2nccc(-c3cnn4ncccc34)n2)C1 gave a remaining binding of 100% (binding; 1 µM).
For Cc1ccc(NC(=O)c2ccc(CN3CCN(C)CC3)cc2)cc1Nc1nccc(-c2cccnc2)n1, the remaining binding was 95% (cell-free assay, competition with immobilised ligand; 0.1 µM).
CCN1CCN(Cc2ccc(C(=O)Nc3ccc(C)c(Oc4ccc5c(c4)CC(=O)N5)c3)cc2C(F)(F)F)CC1 gave a remaining binding of 100% (binding, competition with immobilised ligand; 1 µM).
With CN1CC[C@H](c2c(O)cc(O)c3c(=O)cc(-c4ccccc4Cl)oc23)[C@H](O)C1 the remaining binding was 92% (cell-free assay, competition with immobilised ligand; 0.1 µM).
For CN(C)c1nccc(-c2cnc3ncccn23)n1, the remaining binding was 81% (binding, competition with immobilised ligand; 1 µM).
